From PubChem BioAssay
zfTRPN1 agonist: activates the zebrafish TRPN1 channel. AID 1424. HEK293 zebrafish TRPN1-YFP, Fluo-8 calcium fluorescence; 100% = response to 87 µM carbachol. activation, % at 3 µM. 220,000 tested, 0.18% active;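 active = activation above its plate's cutoff, the mean activation of test wells on that plate plus 3 SD, cut at about 19% in these data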;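 also: 0% = DMSO alone and 100% = 87 µM carbachol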
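Control set: carbachol 87 µM as high control, DMSO as low control; system: HEK293 stable line with zebrafish TRPN1-YFP; read-out: % activation versus carbachol response; detection: intracellular calcium fluorescence with Fluo-8; doses: single test compound dose, 3 µM nominal, 0.3% DMSO; schedule: dye 1 h 37 °C plus 30 min RT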
CRFR2-BP ag: CRF-BP/CRF-R2 complex agonism; 350,000 tested, 0.46% active; AID 588473; activation, % at 13.2 µM; HEK293 CRF-R2/CRF-BP, calcium dye fluorescence (FLIPR); percent of saturating CRF peptide response;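 active = activation of at least 50%, plus an integration ratio under a set limit after plate pattern correction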;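 also: plate controls were neutral control wells without compound for no effect and CRF at EC100 for full effect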
VIM-2 inh: blocks Pseudomonas aeruginosa VIM-2 metallo-beta-lactamase | inhibition, % at 5.6 µM | 290,000 tested, 0.89% active | AID 1527 | purified VIM-2, nitrocefin hydrolysis, epi-absorbance fluorescence;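 active = inhibition above the mean of all tested compounds plus 3 SD, cutoff set per screening run, cut at about 7.5% in these data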;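 also: red hydrolysis product quenches plate fluorescence so inhibitors raise well fluorescence; 0% = enzyme with DMSO and 100% = DMSO without enzyme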
TRPML3 agonist: activates the human TRPML3 channel; HEK293 TRPML3-YFP, Fluo-8 calcium fluorescence; 100% = the carbachol control signal; activation, % at 3 µM; Q8TDD5; AID 1448; 220,000 tested, 0.29% active;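 active = activation above its plate's cutoff, the mean activation of the plate's test wells plus 3 SD, cut at about 12% in these data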;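 also: 0% = DMSO only wells and 100% = carbachol wells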
Target sequence (Q8TDD5 whole entry, looked up): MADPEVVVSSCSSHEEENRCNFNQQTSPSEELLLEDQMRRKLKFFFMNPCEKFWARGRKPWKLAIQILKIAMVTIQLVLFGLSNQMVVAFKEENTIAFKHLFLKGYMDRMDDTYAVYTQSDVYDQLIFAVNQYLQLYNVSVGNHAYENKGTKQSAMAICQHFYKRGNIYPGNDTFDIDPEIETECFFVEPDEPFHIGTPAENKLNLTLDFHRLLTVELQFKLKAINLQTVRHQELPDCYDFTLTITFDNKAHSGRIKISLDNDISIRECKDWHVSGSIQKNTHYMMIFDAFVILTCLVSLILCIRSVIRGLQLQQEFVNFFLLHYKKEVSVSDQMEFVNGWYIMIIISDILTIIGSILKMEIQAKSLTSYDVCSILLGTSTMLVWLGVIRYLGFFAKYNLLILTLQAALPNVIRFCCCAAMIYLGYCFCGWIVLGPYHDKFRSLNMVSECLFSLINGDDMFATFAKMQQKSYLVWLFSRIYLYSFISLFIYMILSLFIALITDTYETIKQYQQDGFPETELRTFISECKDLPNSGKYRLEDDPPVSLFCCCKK
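system = HEK293 cells stably carrying human TRPML3-YFP | doses = one concentration, 3 µM nominal, 0.3% DMSO | timing = dye loading 1 h 37 °C then 30 min ambient, 125 s read | detection = Fluo-8 calcium dye fluorescence, ex 470-495, em 515-575 nm | benchmarks = high control carbachol 87 µM, low control DMSO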
CRFBP-R2 block: CRF-BP/CRF-R2 complex antagonism; HEK293 CRF-R2/CRF-BP, CRF-induced calcium fluorescence; inhibition, % at 11.8 µM; 350,000 tested, 0.59% active; AID 588475;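 active = inhibition of the ligand-induced calcium signal above about 50% at the single tested concentration, limit read from the data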
IMP-1 inh: blocks Pseudomonas aeruginosa IMP-1 metallo-beta-lactamase. purified IMP-1, nitrocefin hydrolysis, epi-absorbance fluorescence. inhibition, % at 5.6 µM. 290,000 tested, 0.45% active. AID 1556;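 active = inhibition above the mean plus 3 SD of all compounds in the same screening run, cut at about 4.5% in these data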;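 also: 0% = IMP-1 with DMSO and 100% = DMSO wells lacking enzyme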
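Assay system: purified recombinant IMP-1 beta-lactamase. Input: IMP-1 0.2 nM before substrate addition. Buffer or medium: Zinc- and detergent-supplemented HEPES buffer, pH 7.1. Schedule: 25 °C, 15 min preincubation, 25 min reaction. Signal: Epi-absorbance fluorescence, 480 nm excitation, 530 nm emission. Evaluation: percent inhibition from optical density relative to buffer-blank wells.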
An asterisk follows results filed as active; nt = no result given. The list is not random: actives were taken first. Their share in the collection is about 2.1%.

SMILES | zfTRPN1 agonist | CRFR2-BP ag | VIM-2 inh | TRPML3 agonist | CRFBP-R2 block | IMP-1 inh
Cc1ccc(Nc2c3c(nc4ncnn24)CC(C)CC3)cc1 (centres undefined) | -2 | -3 | -1 | -1 | -1 | -2
S=C(NCCc1ccccc1)N1CCC2CC1c1c(Cl)cccc12 (centres undefined) | nt | 2 | nt | nt | 51* | nt
O=C(N/N=C/c1ccccc1Cl)C1CC1 | nt | 0 | -1 | nt | 77* | -3
O=Cc1ccc2cccnc2n1 | 3 | 1 | -2 | 0 | 13 | -6
C[C@]12CCC(O)CC1CCC1C2CC[C@]2(C)C(c3cc(C(F)(F)F)n[nH]3)CCC12 (some centres undefined) | 1 | 54* | -4 | 1 | -93 | -3
Nc1ccc(/C=C/C(=O)c2cccs2)cc1 | 15 | 103* | -5 | 11 | -73 | -1
O=C(CCCCl)Oc1ccc2cc(-c3ccc4ccccc4n3)c(=O)oc2c1 | 2 | 106* | -1 | 1 | -94 | 1
COC1=C/C(=C/c2c(N)n3nc(CC(=O)N4CCCCC4)sc3nc2=O)C=CC1=O | nt | 40 | 4 | nt | -59 | -1
O=C(NCC1CCCO1)c1c(O)c2cccc3c2n(c1=O)CC3 (centres undefined) | 1 | -3 | -1 | 1 | 12 | -2
Cn1c(=O)c(C(N)=S)cn(-c2ccccc2)c1=O | nt | 0 | 3 | nt | 8 | 0
O=C1CC(N(CCc2ccccc2)C(=S)Nc2ccccc2)C(=O)N1c1ccccc1 (centres undefined) | 0 | 5 | -1 | 1 | -16 | -2
C=CCn1c(SCc2c(C)noc2C)nc2sc(C)c(C)c2c1=O | -2 | -5 | 1 | 1 | 74* | -4
O=C(N/N=C/c1ccccn1)c1cccs1 | 2 | 0 | -3 | 1 | 62* | -3
COc1ccccc1N1CCN(C(=O)/C=C/c2ccccc2)CC1 | -1 | -1 | -4 | -1 | -25 | -2
CCOC(=O)[C@H]1[C@H]2COc3ccc(Br)cc3[C@H]2N2C(=O)CNC(=O)[C@@]12C | nt | -1 | nt | nt | -5 | nt
Cc1ccc(-c2nn(C)c(=O)c3ccccc23)cc1CN1CCCCC1 | 1 | 1 | 9.2* | 0 | -10 | -4
CCOC(=O)C1=C(C)NC(C)=C(C(=O)OCC)C1C(=O)OCC(=O)N(C)C | 1 | 1 | -1 | 1 | -1 | -2
C(=Cc1cnc2ccccc2n1)c1ccc2c(c1)OCO2 | nt | 100* | nt | nt | -62 | nt
Cc1c(N=Nc2c(-c3ccc([N+](=O)[O-])cc3)[nH]n(C(N)=S)c2=O)cccc1[N+](=O)[O-] | 4 | 42 | -7 | 2 | 66* | -5
COc1ccccc1N1CCN(S(=O)(=O)c2cc3[nH]c(=O)c(=O)[nH]c3cc2C)CC1 | nt | 10 | -1 | nt | 7 | 4.5*
COc1ccc(CCNC(=S)c2ccccc2)cc1OC | nt | 0 | -1 | nt | 7 | 1
CCc1ccc(NC(=O)Cc2ccc(OC)cc2)cc1 | -2 | nt | -2 | -1 | nt | 0
COc1ccccc1OCCNC(=O)CNC(=O)c1ccc(C(C)(C)C)cc1 | nt | 4 | nt | nt | -10 | nt
CCn1c(N2CCN(S(=O)(=O)c3ccccc3C(F)(F)F)CC2)nc2ccccc21 | 0 | 0 | -4 | 1 | 3 | 7.2*
Cc1nc(N[C@@H](Cc2c[nH]c3ccccc23)C(=O)O)c2oc3ccccc3c2n1 | 0 | 1 | 8.8* | 0 | -7 | -1
SMILES | zfTRPN1 agonist | CRFR2-BP ag | VIM-2 inh | TRPML3 agonist | CRFBP-R2 block | IMP-1 inh
CCn1cc(S(=O)(=O)c2ccc(C)cc2)c(=O)c2cc(F)c(N3CCN(C)CC3)cc21 | nt | 0 | 7.9* | nt | 37 | 0
O=C(c1ccncc1)N1CCN(S(=O)(=O)c2ccccc2Br)CC1 | nt | 3 | nt | nt | -17 | nt
C=CCSc1nc2sc3c(c2c(=O)n1-c1ccc(C)cc1)CCN(C)C3 | nt | -3 | 1 | nt | 7 | -3
O=C1c2cccc3c(N4CCCCC4)ccc(c23)C(=O)N1c1ccccn1 | 7 | 16 | 3 | 6 | -9 | 5.8*
Cc1ccc2cc(CCNC(=O)CCCc3ccccc3)c(=O)[nH]c2c1C | nt | 1 | -3 | nt | -24 | -2
O=C(CSc1nnc(NC(=O)Cc2ccccc2)s1)NCC1CCCO1 (centres undefined) | -1 | 2 | -1 | 0 | 23 | -1
CC(CCC(C)C(C)(C)C)[C@@H]1CC[C@H]2C3C[C@H](OS(O)(=S)=S)[C@H]4C[C@H](OS(O)(=S)=S)[C@@H](OS(O)(=S)=S)C[C@]4(C)[C@H]3CC[C@]12C (some centres undefined) (tested in a mixture with another compound) | nt | 55* | nt | nt | 30 | nt
